{"source": "ChEMBL document CHEMBL1649302", "about": "“New small-molecule inhibitor class targeting human immunodeficiency virus type 1 virion maturation” (Antimicrob Agents Chemother, 2009)", "key": {"[1]": {"test_system": "Human immunodeficiency virus 1", "test": "Antiviral activity against HIV1 harboring spacer peptide A1V mutant protein infected in human HeLa cells assessed as decrease in viral infection after […] by beta-galactosidase reporter gene assay", "format": "functional, organism-based", "settings": "Human immunodeficiency virus 1, HeLa", "how_it_was_run": "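MT-2 cells were infected for 2 h with wild-type NL4-3 or recombinant NL4-3 carrying CA I201V or SP1 A1V. They were then cocultured with HeLa CD4 LTR/beta-Gal indicator cells in serially diluted compound. Beta-gal reporter was read after 4 days. EC50s are means ± SD of 3–6 experiments. Fold change is mutant EC50 divided by wild-type EC50.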"}, "[2]": {"test_system": "Human immunodeficiency virus 1", "test": "Antiviral activity HIV1 92HT594 infected in human PBMC after 7 days by scintillation counting", "format": "functional, organism-based", "settings": "Human immunodeficiency virus 1, 92HT594, 168 h", "how_it_was_run": "(§1)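 PBMCs came from buffy coats pooled from 3–4 seronegative donors, were PHA-stimulated (1.5 μg/ml, 3 days) and frozen. Thawed cells were infected 1 h at 37°C with virus input set by TCID50, then pelleted and resuspended in IL-2 (10 ng/ml). They were plated at 4 × 10⁵ cells/ml onto compounds for 7 days at 37°C. Supernatant RT activity was measured by Quan-T-RT scintillation assay.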"}, "[3]": {"test": "Therapeutic index, ratio of CC50 for human PBMC to EC50 for HIV1 92BR026 infected in human PBMC", "settings": "read-out: TI"}, "[4]": {"test_system": "Human immunodeficiency virus 1", "test": "Antiviral activity against HIV1 3B infected in human MT2 cells assessed as protection against virus-induced cytopathogenicity after 6 days by XTT assay", "format": "functional, organism-based", "settings": "Human immunodeficiency virus 1, 3B, MT2, 144 h", "how_it_was_run": "(§2)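 Host cells were infected with NL4-3 or IIIB (MOI 0.08) or RF (MOI 0.025–0.819) and seeded at 2 × 10⁴/well onto half-log compound dilutions. After 6 days, XTT/PMS was added for 4 h and formazan was read at 450 nm. EC50 was the concentration giving 50% of the formazan of uninfected, compound-free cells.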"}, "[5]": {"test_system": "Human immunodeficiency virus 1", "test": "Antiviral activity against HIV1 RF infected in human MT2 cells assessed as protection against virus-induced cytopathogenicity after 6 days by XTT assay", "format": "functional, organism-based", "settings": "Human immunodeficiency virus 1, RF, MT2, 144 h", "how_it_was_run": "as §2"}, "[6]": {"test": "Therapeutic index, ratio of CC50 for human PBMC to EC50 for HIV1 92US072 infected in human PBMC", "settings": "read-out: TI", "how_it_was_run": "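PHA-stimulated (4 μg/ml, 48 to 72 h) PBMCs pooled from at least two seronegative donors, kept with 20 U/ml IL-2, plated at 5 × 10⁴ cells/well. Infected with clinical isolate (final MOI ≅0.1) alongside nine compound concentrations in triplicate wells, 7 days. Supernatant reverse transcriptase activity measured. TI is mean PBMC CC50 divided by mean EC50.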"}, "[7]": {"test_system": "Human immunodeficiency virus 1", "test": "Antiviral activity HIV1 92US076 infected in human PBMC after 7 days by scintillation counting", "format": "functional, organism-based", "settings": "Human immunodeficiency virus 1, 92US076, 168 h", "how_it_was_run": "(§3)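 Fresh PBMCs from HIV/HBV-seronegative donors were PHA-stimulated (4 μg/ml, 48–72 h) and kept with IL-2 (20 U/ml), with at least two donors pooled. Cells were seeded at 5 × 10⁴/well and infected (final MOI ≅0.1) with nine compound concentrations in triplicate wells. After 7 days, reverse transcriptase activity was measured in cell-free supernatant.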"}, "[8]": {"test_system": "Human immunodeficiency virus 1", "test": "Antiviral activity HIV1 CMU06 infected in human PBMC after 7 days by scintillation counting", "format": "functional, organism-based", "settings": "Human immunodeficiency virus 1, CMU06, 168 h", "how_it_was_run": "as §1"}, "[9]": {"test_system": "Human immunodeficiency virus 1", "test": "Antiviral activity against HIV1 NL4-3 infected in human HeLa cells assessed as decrease in single-cycle viral infection after 72 hrs by beta-galactosidase reporter gene assay", "format": "functional, organism-based", "settings": "Human immunodeficiency virus 1, NL4-3, HeLa", "how_it_was_run": "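HeLa CD4 LTR/beta-Gal cells (1 × 10⁴/well, DMEM + 10% FBS) were pre-dosed with half-log compound dilutions. They were infected at MOI 0.03 with single-cycle NL4-3 reporter virus made by cotransfecting HEK 293 cells with pNL4-3deltaEnv and an NL4-3 envelope vector. EC50 is from beta-gal reporter activity relative to infected untreated cells, across three experiments.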"}, "[10]": {"test_system": "Human immunodeficiency virus 1", "test": "Antiviral activity HIV1 WEJO infected in human PBMC after 7 days by scintillation counting", "format": "functional, organism-based", "settings": "Human immunodeficiency virus 1, WEJO, 168 h", "how_it_was_run": "as §3"}, "[11]": {"test_system": "Human immunodeficiency virus 1", "test": "Antiviral activity HIV1 NL4-3 infected in human PBMC after 7 days by scintillation counting", "format": "functional, organism-based", "settings": "Human immunodeficiency virus 1, NL4-3, 168 h", "how_it_was_run": "as §1"}}, "data": [{"smiles": "CC(C)(C)c1ccc(C(Cn2cccc(C(F)(F)F)c2=O)NC2Cc3ccccc3C2)cc1", "note": "(stereo unspecified)", "values": [{"measurement": "EC50", "setting": "[1]", "value": "> 3200", "unit": "nM"}, {"measurement": "EC50", "setting": "[2]", "value": 1100, "unit": "nM"}, {"measurement": "selectivity ratio", "setting": "[3]", "value": "< 1"}, {"measurement": "EC50", "setting": "[4]", "value": 17, "unit": "nM"}, {"measurement": "EC50", "setting": "[5]", "value": "> 16000", "unit": "nM"}, {"measurement": "selectivity ratio", "setting": "[6]", "value": 3400}, {"measurement": "EC50", "setting": "[7]", "value": 7, "unit": "nM"}, {"measurement": "EC50", "setting": "[8]", "value": 1200, "unit": "nM"}, {"measurement": "EC50", "setting": "[9]", "value": "> 10000", "unit": "nM"}, {"measurement": "EC50", "setting": "[10]", "value": 1500, "unit": "nM"}, {"measurement": "EC50", "setting": "[11]", "value": 110, "unit": "nM"}]}]}
